Results: ChEMBL document CHEMBL1147030, “N-thiolated beta-lactams: Studies on the mode of action and identification of a primary cellular target in Staphylococcus aureus” (2007)
Calls of active or inactive are those of the source. No cut-off for these calls is given here.

Assays:
[1] = system: Staphylococcus aureus; experiment: Effect on DNA replication in Staphylococcus aureus ATCC 25923 assessed as inhibition of [3H]thymidine utilization after 30 mins relative to control; type: functional; set-up: scale not given: the % may be the effect or the level left
Summary of the method: (§1)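 Early log-phase cells in Luria Broth labelled with 3 μCi [methyl-3H]thymidine (DNA) or 3 μCi [5-3H]uridine (RNA), with or without drug at twice the MIC; ciprofloxacin (DNA) or rifampicin (RNA) as reference inhibitors, DMSO control. 50 μL samples taken at 5, 10, 20, 30, 45, 60 min into ice-cold 10% TCA; precipitated radioactivity by liquid scintillation, expressed relative to untreated control.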

[2] = system: Escherichia coli; experiment: Effect on pBR322 fragmentation at 5 to 100 uM after 24 hrs by agarose gel electrophoresis; type: functional
Summary of the method: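 Supercoiled pBR322 (0.5 μg) in 50 mM sodium phosphate, pH 7.4, treated with 5–100 μM compound (added in DMSO; DMSO-only lane as control), 37°C for 24 h. Aliquots run on 1.2% agarose/TAE gel with ethidium bromide at 80 V/10 cm for 2.5 h, UV visualization of single- and double-strand breakage.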

[3] = system: Staphylococcus aureus; experiment: Growth inhibition against methicillin-susceptible Staphylococcus aureus ATCC 25923 after 2 hrs by agar dilution; type: functional, organism-based
[4] = system: Staphylococcus aureus; experiment: Growth inhibition against […] Staphylococcus aureus ATCC 25923 after 2 hrs by agar dilution; type: functional, organism-based
Summary of the method: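 Log-phase overnight culture inoculated at 10^6 cfu/mL into fresh Mueller-Hinton broth and shaken 1 hr at 35°C. Compound in DMSO then added at 1, 5 or 10 times the MIC, with MIC set by agar dilution in Mueller-Hinton II agar read after 24 hr at 37°C. Growth was followed by viable counts from plated dilutions (colonies counted after 24 hr) and OD 630 nm.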

[5] = system: Staphylococcus aureus; experiment: Effect on fatty acid biosynthesis in Staphylococcus aureus RN4220 assessed as [3H]acetate uptake relative to control; type: functional, organism-based
Summary of the method: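 Strain RN4220 grown at 37 °C to A600 0.11 (1.3 x 10^7 cfu/mL), split into 5 mL tubes; drug added at 1x or 2x MIC (final DMSO 2%), penicillin G 2xMIC and no-drug controls. After 5 min, 3H-acetate added (4 μCi/mL); 0.8 mL aliquots at 15, 30, 45, 60 min extracted with chloroform/methanol; uptake compared with controls.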

[6] = system: Staphylococcus aureus; experiment: Growth inhibition against penicillin-susceptible Staphylococcus ATCC 25923 aureus after 24 hrs; type: functional, organism-based
Summary of the method: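 Well-diffusion plate: 10^8 suspension in PBS pH 7.4 swabbed on TSA; 6-mm wells loaded with 20 μg compound (from 1 mg/mL DMSO stock), penicillin G 20 μg as comparator; 37°C, 24 h; growth-inhibition zones read.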

[7] = system: Staphylococcus aureus; experiment: Effect on RNA transcription in Staphylococcus aureus ATCC 25923 assessed as [3H]uridine incorporation after 20 mins relative to control; type: functional; summary of the method: as §1
[8] = system: Staphylococcus aureus; experiment: Inhibition of cell wall biosynthesis in Staphylococcus aureus assessed as cytoplasmic membrane rupture; type: functional, organism-based
Summary of the method: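 S. aureus ATCC 25923 lawns on TSA with 6-mm paper discs carrying 20 μg compound or penicillin G. SEM: after 24 h at 37°C, agar at the edge of inhibition zones cut out, glutaraldehyde-osmium fixed, gold/palladium coated, imaged for cell morphology. Light microscopy: after 4–5 h, cells lifted onto coverslips from zones, Gram-stained (safranin counterstain), viewed bright-field.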

## CO[C@H]1C(=O)N(SC)[C@H]1c1ccccc1Cl
[1]
  Activity: >90%
[2]
  Activity: inactive
[3]
  Activity: Active
[4]
  Activity: Active
[5]
  Activity: Active
[6]
  Activity: Active
[7]
  Activity: 80%
[8]
  Activity: inactive

## CO[C@H]1/C=C/O[C@@]2(C)Oc3c(C)c(O)c4c(O)c(c(/C=N/N5CCN(C)CC5)c(O)c4c3C2=O)NC(=O)/C(C)=C\C=C\[C@H](C)[C@H](O)[C@@H](C)[C@@H](O)[C@@H](C)[C@H](OC(C)=O)[C@@H]1C [RIFAMPIN]
[7]
  Activity: <20%

## O=C(O)c1cn(C2CC2)c2cc(N3CCNCC3)c(F)cc2c1=O [CIPROFLOXACIN]
[1]
  Activity: 65%

## CC1(C)S[C@@H]2[C@H](NC(=O)Cc3ccccc3)C(=O)N2[C@H]1C(=O)O
[6]
  Activity: inactive
[8]
  Activity: Active
